Results on five compounds are retold here after ChEMBL document CHEMBL1147245, “Chemistry of renieramycins. Part 3.(1) isolation and structure of stabilized renieramycin type derivatives possessing antitumor activity from Thai sponge Xestospongia species, pretreated with potassium cyanide” (J Nat Prod, 2003).

Assay type in all cases: functional, cell-based
In one assay the test system is QG-56. The experiment in a line: Cytotoxicity against human QG56 cells after 4 days. The settings on record: QG-56, 96 h.
The subject of a further assay is HCT-116. Briefly: Cytotoxicity against human HCT116 cells after 4 days. The settings on record: HCT-116, 96 h. In a few lines: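 HCT116 cells seeded as single-cell suspension at 2×10^3 cells/well onto serially diluted compounds, cultured 4 days; growth read with a cell counting kit. IC50 taken as concentration giving 50% growth inhibition relative to untreated control.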

The subject of the next assay is NCI-H460. Briefly: Cytotoxicity against human NCI-H460 cells after 4 days. The settings on record: NCI-H460, 96 h.
The next assay has as its system DLD-1. Briefly: Cytotoxicity against human DLD1 cells after 4 days. The settings on record: DLD-1, 96 h.

A word on the IC50: it is the concentration at which inhibition is half-maximal. Higher therefore signals weaker potency.

In the case of `COc1cc2c(cc1O)CCN[C@]21CS[C@@H]2c3c(OC(C)=O)c(C)c4c(c3[C@H](COC1=O)N1[C@@H]2[C@H]2c3c(cc(C)c(OC)c3O)C[C@@H]([C@@H]1C#N)N2C)OCO4` [ECTEINASCIDIN 770], the IC50 was 3.9 nM in the assay with QG-56, 1.2 nM in the assay on HCT-116, 0.64 nM with NCI-H460 and 2.4 nM in the assay on DLD-1.

With `COC1=C(C)C(=O)C2=C(C1=O)[C@@H]1[C@@H]3CC4=C(C(=O)C(OC)=C(C)C4=O)[C@H](CNC(=O)C(C)=O)N3[C@@H](C#N)[C@H](C2)N1C` [SAFRAMYCIN A], the half-maximal inhibitory concentration (IC50) in the assay with QG-56 worked out at 5.5 nM; in the assay with HCT-116 it was 0.4 nM; with NCI-H460, 2.1 nM; in the assay on DLD-1 it was 0.6 nM.

On to `C/C=C(/C)C(=O)OC[C@H]1C2=C(C[C@H]3[C@H]4C5=C(C[C@@H]([C@H](C#N)N13)N4C)C(=O)C(C)=C(OC)C5=O)C(=O)C(C)=C(OC)C2=O` [RENIERAMYCIN M], for which the IC50 is 19 nM with QG-56, 7.9 nM with HCT-116, 5.9 nM with NCI-H460 and 9.6 nM in the assay with DLD-1.

For the compound `C/C=C(/C)C(=O)OC[C@H]1C2=C(C[C@H]3[C@H]4c5c(O)c(OC)c(C)c(O)c5[C@H](O)[C@@H]([C@H](C#N)N13)N4C)C(=O)C(C)=C(OC)C2=O` [RENIERAMYCIN N], the concentration for half-maximal inhibition (IC50) with QG-56 came out at 11 nM; with HCT-116, 5.6 nM; in the assay on NCI-H460, 6.7 nM; with DLD-1 it was 5.7 nM.

`C/C=C(/C)C(=O)OC[C@H]1C2=C(C[C@H]3[C@H]4C5=C(C(=O)C(C)=C(OC)C5=O)[C@H](O)[C@@H]([C@H](C#N)N13)N4C)C(=O)C(C)=C(OC)C2=O` [RENIERAMYCIN O]: the IC50 in the assay on QG-56 came out at 40 nM; with HCT-116 it was 28 nM.
